Columns and labels:
Ang- = format: in vitro ADME, rat; details: n=3
How it was run: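 NRK-52E cells grown to confluence are serum-starved 24 h, then kept 48 h in serum-free or 100 uM glycated albumin (MGA) medium. They are harvested, frozen at −80°C and homogenized in 10 mM HEPES, 125 mM NaCl, 10 μM ZnCl2, pH 7.4, then spun at 100,000g. 125I-Ang-(1-7) (0.5 nM) is incubated with 2 μg supernatant protein for 30 min at 37°C and stopped with ice-cold 1.0% phosphoric acid. Products are separated by isocratic reverse-phase HPLC with flow-through γ detection, identified against 125I standards, and reported as fmol/mg/min (Bradford protein).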

α-SMA in NRK-52E cells [1] = assay: α-SMA protein expression by Western blot; format: cell-based, rat; details: 100 μM MGA 48 h
How it was run: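 After 24 h serum starvation, cells received 100 uM MGA ± test agents for 48 h. Triton lysates were run on 10% SDS-PAGE and transferred to PVDF. Blots were probed overnight at 4°C with mouse anti-α-SMA (1:5000), then anti-mouse HRP (1:3000) and chemiluminescence. Membranes were stripped and re-probed for EFα1 (1:3000) as loading control. Densitometry; 3-4 cell passages.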

α-SMA in NRK-52E cells [2] = assay: α-SMA immunofluorescent staining; format: cell-based, rat; details: 100 μM MGA 72 h, Ang-(1-7) 100 nM + DAL 10 μM
How it was run: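 NRK-52E cells were grown 2 days on chamber slides in 5% FBS medium, then serum-free for 24 h. They were treated 72 h with 100 μM MGA ± test agents and fixed in 2% paraformaldehyde for 15 min. After 0.2% Triton permeabilisation and 3% BSA block, cells were stained overnight at 4°C with mouse anti-α-SMA (1:200), then Alexa Fluor 568 anti-mouse (1:400); nuclei with DAPI. Representative of 3 passages.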

[3] = test system: TGF-β release from NRK-52E cells; assay: TGF-β release into cell media by ELISA; format: cell-based, rat; details: MGA 48 h
How it was run: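 Cells were seeded in 12-well plates, kept serum-free for 24 h, then treated with MGA ± test agents; serum-free cells served as controls. Media were collected on ice and TGF-β measured by ELISA (sensitivity 15 pg/ml). Release was expressed as ng/ml.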

ERK1/2 in NRK-52E cells [4] = assay: MGA-induced ERK1/2 phosphorylation by Western blot; format: cell-based, rat; details: MGA 48 hours, immunoblot densitometry, n=3
How it was run: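 Cells were serum-starved for 24 h, then treated with 100 uM MGA for 48 h. Lysis was in Triton buffer, pH 7.4, with NaVO4, PMSF and leupeptin. 10-50 μg protein was run on 10% SDS-PAGE and transferred to PVDF. Blots were probed overnight at 4°C with anti-phospho-ERK1/2 (1:2000), then stripped and re-probed for total ERK1/2 (1:3000). Detection was HRP chemiluminescence, with densitometry. 3 cell passages.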

NRK-52E cells [5] = assay: Cell area in immunofluorescent images; format: cell-based, rat; details: MGA 48 hours
How it was run: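 NRK-52E cells were serum-starved for 24 h, then exposed to MGA for 48 h. Immunofluorescent images were taken. Fields were chosen at random and every cell in each field was measured. Cell area was expressed as % of control cell area.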

NRK-52E cells [6] = assay: Cellular hypertrophy by 3H-leucine incorporation; format: cell-based, rat; details: 100 μM MGA 48 h
How it was run: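 Confluent NRK-52E cells were serum-starved for 24 h, then kept 48 h in serum-free medium ± 100 μM MGA and test agents. Cells were pulsed with 0.5 μCi 3H-leucine for the last 24 h at 37°C, washed in PBS and fixed 15 min in ice-cold 10% TCA. After 5% TCA washes, protein was dissolved in 0.05 N NaOH/0.1% SDS at 37°C and counted by scintillation. Triplicate wells; % of control per well; 5 cell passages.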

NRK-52E cells [7] = assay: Intracellular angiotensin peptide content by RIA; format: cell-based, rat
How it was run: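 Cells were serum-free for 24 h, then given 100 uM MGA for 48 h; pellets were snap-frozen. Pellets were boiled 15 min in water, sonicated, acidified to 0.2% TFA and spun at 20,000g for 20 min at 4°C. Peptides were extracted on C18 (eluted in 80% methanol/0.2% TFA) and blanks subtracted. Ang I, Ang II and Ang-(1-7) were measured by separate RIAs; the Ang-(1-7) RIA also detects Ang-(2-7). Paired t-test versus control.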

ERK1/2 in NRK-52E cells [8] = assay: TGF-β-induced ERK1/2 phosphorylation by Western blot; format: cell-based, rat; details: TGF-β 5 ng/ml, 15 min incubation, n=3
How it was run: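 Rat kidney proximal epithelial NRK-52E cells in DMEM/F12 with 5% FBS are serum-starved 24 h, then exposed to TGF-β (5 ng/ml) for 15 min. Lysis is in Triton buffer (100 mM NaCl, 50 mM NaF, 5 mM EDTA, 1% Triton X-100, 50 mM Tris-HCl pH 7.4, plus NaVO4, PMSF, leupeptin), followed by sonication and a 10,000 g spin. 10-50 μg protein is run on 10% SDS-PAGE and blotted to PVDF. Phospho-ERK1/2 is detected by HRP chemiluminescence, then the membrane is stripped and reprobed for total ERK1/2. Bands are quantified by densitometry.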

Molecule: CC[C@H](C)[C@H](NC(=O)[C@H](Cc1ccc(O)cc1)NC(=O)[C@@H](NC(=O)[C@H](CCCNC(=N)N)NC(=O)[C@@H](N)CC(=O)O)C(C)C)C(=O)N[C@@H](Cc1c[nH]cn1)C(=O)N1CCC[C@H]1C(=O)O [Ang-(1-7), Angiotensin-(1-7)]
- Metabolism of Ang-(1-7) to Ang-(1-4), MGA cells (abstract) (Ang-; supernatant of MGA-treated NRK-52E cells): 175 ± 9 fmol/min/mg protein
- Metabolism of Ang-(1-7) to Ang-(1-4), control cells (abstract) (Ang-; supernatant of control NRK-52E cells): 115 ± 11 fmol/min/mg protein

Molecule: D-Ala^7-Ang-(1-7) [DAL, reference compound]
- Effect of DAL on the inhibition of MGA-induced α-SMA expression by Ang-(1-7) (α-SMA in NRK-52E cells [1]; Ang-(1-7) 100 nM + DAL 10 μM): blocked
- Effect of DAL on the inhibition of MGA-induced MT by Ang-(1-7) (α-SMA staining) (α-SMA in NRK-52E cells [2]): appeared to be reversed

Molecule: MGA: AGE product: BSA incubated with 500 μM methylglyoxal for 24 hours
- TGF-β release, MGA alone ([3]; ELISA of media, control 0.4 ± 0.1, n=6): 1.16 ± 0.1 ng/mL
- Fold increase of TGF-β release, MGA alone ([3]; vs control): approximately 3 fold
- Fold increase in density of phosphorylated ERK 1, MGA alone (ERK1/2 in NRK-52E cells [4]): 2.5 fold
- Fold increase in density of phosphorylated ERK 2, MGA alone (ERK1/2 in NRK-52E cells [4]): 4 fold
- Fold increase of cell area, MGA alone (NRK-52E cells [5]): approximately 4 fold
- Cell area, MGA alone (NRK-52E cells [5]; mean ± SEM n=3): 467 ± 70 % of control
- Fold increase of 3H-leucine incorporation, MGA alone (NRK-52E cells [6]): approximately 2 fold
- Fold induction of α-SMA protein expression, MGA alone (α-SMA in NRK-52E cells [1]; vs control cells): 3 fold
- Intracellular Ang-(1-7) peptide content (NRK-52E cells [7]; 100 uM MGA 48 h, RIA, mean ± SEM, n=3, control cells 396 ± 59): 219 ± 54 fmol/mg protein
- Intracellular Ang I peptide levels vs control (NRK-52E cells [7]; 100 uM MGA 48 h, RIA, n=3): not different
- Intracellular Ang II peptide levels vs control (NRK-52E cells [7]; 100 uM MGA 48 h, RIA, n=3): not different
- Reduction of intracellular levels of Ang-(1-7) (NRK-52E cells [7]; MGA exposure 48 hours): approximately 50%

Molecule: TGF-β
- ERK1/2 phosphorylation, TGF-β alone (ERK1/2 in NRK-52E cells [8]): stimulated

From publication PMC4254268 (Cellular signalling, 2014)
